Legend:
[1] = biological target: T1, Thymidine phosphorylase (Homo sapiens) (UniProt P19971); experiment: Ratio of Kcat to Km against human thymidine phosphorylase
T1 sequence (whole entry): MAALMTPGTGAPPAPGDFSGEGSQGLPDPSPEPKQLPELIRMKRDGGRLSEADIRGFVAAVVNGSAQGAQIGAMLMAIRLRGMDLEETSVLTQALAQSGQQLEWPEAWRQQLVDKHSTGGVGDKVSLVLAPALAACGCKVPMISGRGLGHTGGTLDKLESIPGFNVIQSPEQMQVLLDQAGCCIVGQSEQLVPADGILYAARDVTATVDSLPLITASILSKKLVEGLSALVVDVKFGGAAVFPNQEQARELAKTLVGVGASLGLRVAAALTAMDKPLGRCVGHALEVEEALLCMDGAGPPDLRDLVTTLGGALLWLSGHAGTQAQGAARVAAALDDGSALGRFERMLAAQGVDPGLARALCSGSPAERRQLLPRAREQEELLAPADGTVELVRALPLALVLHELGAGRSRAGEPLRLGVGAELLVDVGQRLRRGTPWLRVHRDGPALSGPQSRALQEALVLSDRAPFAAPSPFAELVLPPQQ
Procedure, shortened: (§1)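 Recombinant human TP expressed in V79 Chinese hamster cells, 0.065 absorbance unit per assay. Continuous spectrophotometric assay at 355 nm, 25 °C, 0.1 M phosphate buffer pH 7.4, 0.2 mL total volume, with 5-nitro-2'-deoxyuridine as substrate; kinetic constants from initial rates.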

[2] = biological target: T1, Thymidine phosphorylase (Homo sapiens); experiment: Catalytic constant against human thymidine phosphorylase; procedure, shortened: as §1
[3] = biological target: Thymidine phosphorylase (Escherichia coli K-12) (UniProt P07650); experiment: Catalytic constant against Escherichia coli thymidine phosphorylase
Procedure, shortened: (§2)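 Continuous UV assay at 355 nm and 25 °C in 0.2 mL of 0.1 M potassium phosphate pH 7.4, using recombinant E. coli TP (ca. 0.00883 units per assay) added to start the reaction. Substrate is thymidine or 5-nitro-2'-deoxyuridine; phosphorolysis to 5-nitrouracil followed (εM 13300 M-1 cm-1 for substrate).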

[4] = biological target: Thymidine phosphorylase (Escherichia coli K-12) (UniProt P07650); experiment: Ratio of Kcat to Km for Escherichia coli thymidine phosphorylase; procedure, shortened: as §2

Chain of Thymidine phosphorylase (Escherichia coli K-12) (P07650 whole entry, looked up): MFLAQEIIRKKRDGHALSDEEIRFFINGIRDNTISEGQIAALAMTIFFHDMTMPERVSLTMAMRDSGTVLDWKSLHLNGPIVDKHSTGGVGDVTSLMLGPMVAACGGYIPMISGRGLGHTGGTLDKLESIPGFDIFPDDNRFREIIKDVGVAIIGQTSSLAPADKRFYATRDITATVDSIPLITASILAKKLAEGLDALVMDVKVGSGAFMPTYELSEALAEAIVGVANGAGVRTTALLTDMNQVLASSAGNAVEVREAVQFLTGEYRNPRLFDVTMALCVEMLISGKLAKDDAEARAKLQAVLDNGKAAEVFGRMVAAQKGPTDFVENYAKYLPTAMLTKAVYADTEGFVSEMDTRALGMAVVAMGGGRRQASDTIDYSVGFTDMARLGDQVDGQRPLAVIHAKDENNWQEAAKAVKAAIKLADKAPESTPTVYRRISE

Row | Structure (SMILES) | Ratio [1] [M⁻¹ s⁻¹] | k cat [2] [s⁻¹] | k cat [3] [s⁻¹] | Ratio [4] [M⁻¹ s⁻¹]
1 | O=c1[nH]c(=O)n([C@H]2C[C@H](O)[C@@H](CO)O2)cc1[N+](=O)[O-] | 18000 | 2.88 | 20 | 87000
2 | Cc1cn([C@H]2C[C@H](O)[C@@H](CO)O2)c(=O)[nH]c1=O | – | – | 1770 | 7.4e+06

Source: ChEMBL document CHEMBL1144404, “Aminoimidazolylmethyluracil analogues as potent inhibitors of thymidine phosphorylase and their bioreductive nitroimidazolyl prodrugs” (J Med Chem, 2005)
